The list is not random: actives were taken first. Their share in the collection is about 5.8%.
T cruzi growth-1: blocks T. cruzi growth in NIH3T3 culture; 77,000 tested, 5.9% active; inhibition, % at 8.34 µM; T. cruzi beta-gal in NIH3T3, GalScreen luminescence, 90 h;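 active means mean inhibition above about 93%, with at least 55% of replicates each passing it, limit read from the data, passing the limit was not always enough; inconclusive means only one of those two conditions holds; inactive means neither condition holds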
KDM4C inh: blocks human GASC-1 (KDM4C) demethylase activity; inhibition, % at 12.5 µM; 96,000 tested, 0.15% active; GST-KDM4C 2-372, H3K9me3 peptide, LANCE TR-FRET; AID 720574;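 active means mean replicate inhibition above about 25%, with at least 55% of replicates also reaching it, limit read from the data, passing the limit was not always enough; inconclusive means only one of those two conditions met; inactive means neither condition met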
Target sequence (Q9H3R0 2-372 limits assumed): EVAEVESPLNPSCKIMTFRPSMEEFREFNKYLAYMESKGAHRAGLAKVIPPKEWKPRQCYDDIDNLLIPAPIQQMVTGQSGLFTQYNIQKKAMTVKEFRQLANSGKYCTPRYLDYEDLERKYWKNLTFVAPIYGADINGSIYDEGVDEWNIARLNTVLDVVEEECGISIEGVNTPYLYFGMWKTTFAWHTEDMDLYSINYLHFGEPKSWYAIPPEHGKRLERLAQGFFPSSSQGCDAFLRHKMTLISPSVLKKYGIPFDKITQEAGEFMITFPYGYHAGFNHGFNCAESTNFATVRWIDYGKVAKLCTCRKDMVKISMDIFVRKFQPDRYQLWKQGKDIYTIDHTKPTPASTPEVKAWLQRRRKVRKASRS
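System: N-terminal GST-fused human GASC-1 (KDM4C) fragment, residues 2-372 / Amount: 10 nM GST-KDM4C in enzyme reaction / Also added: H3K9me3 peptide with Fe(II)/2OG / Times: 30 min demethylation and 1 h detection at room temperature / Signal: LANCE TR-FRET / Read-out basis: Fall in 671/618 emission ratio as inhibition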
IDH1 mut inh: IDH1 R132H (human) inhibition; 70,000 tested, 0.18% active; O75874; inhibition, % at 10 µM; IDH1 R132H reductase, diaphorase/resazurin fluorescence, 60 min; in the data active means inhibition above about 34%; inconclusive means no clear call, values can overlap the other calls; inactive means below about 11%;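 further: 0% = DMSO and 100% = no enzyme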
Target sequence (O75874 whole entry R132H): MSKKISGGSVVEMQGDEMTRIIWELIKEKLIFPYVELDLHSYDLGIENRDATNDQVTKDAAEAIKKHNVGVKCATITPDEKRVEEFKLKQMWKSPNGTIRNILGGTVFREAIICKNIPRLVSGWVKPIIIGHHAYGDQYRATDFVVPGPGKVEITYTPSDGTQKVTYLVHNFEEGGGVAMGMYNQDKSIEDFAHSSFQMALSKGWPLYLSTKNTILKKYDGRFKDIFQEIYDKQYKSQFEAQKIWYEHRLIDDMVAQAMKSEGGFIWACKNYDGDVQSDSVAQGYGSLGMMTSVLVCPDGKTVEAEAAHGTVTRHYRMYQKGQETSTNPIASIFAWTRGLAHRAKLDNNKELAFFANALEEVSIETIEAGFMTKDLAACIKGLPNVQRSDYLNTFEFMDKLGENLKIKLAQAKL
Pf Dd2 growth: inhibitors of Plasmodium falciparum Dd2 growth. activity change, % at 10 µM. P. falciparum Dd2 growth, SYBR Green, 72 h; hits give low values. 94,000 tested, 2.3% active; in the data active means activity change below about -80%; inconclusive means no clear call, values can overlap the other calls
T cruzi growth-2: Trypanosoma cruzi proliferation inhibition; AID 651739; T. cruzi beta-gal in NIH3T3, GalScreen luminescence, 90 h; 5,600 tested, 72% active; inhibition, % at 8.35 µM; shares compounds with T cruzi growth-1;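 active means mean replicate inhibition above about 95% and at least 55% of replicates individually reaching it, limit read from the data; inconclusive means only one of the two criteria is met; inactive means neither criterion is met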
T cruzi growth-3: blocks T. cruzi growth in NIH3T3 host cells; shares compounds with T cruzi growth-1; T. cruzi beta-gal in NIH3T3, GalScreen luminescence, 90 h; inhibition, % at 2.09 µM; 5,600 tested, 21% active; AID 651740;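 active means mean inhibition above about 95%, with at least 55% of replicates also reaching it, limit read from the data; inconclusive means meets just one of the two conditions; inactive means meets neither condition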;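 further: plate controls were neutral control median for no effect and positive control median for full effect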
3T3 cytotox: NIH/3T3 (mouse) viability loss | shares compounds with T cruzi growth-1 | 5,600 tested, 14% active | NIH/3T3 viability, CellTiter-Glo ATP luminescence, 90 h | cytotoxicity (signal decrease), % at 8.35 µM;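 active means mean signal decrease across replicates above about 35% based on untreated-well scatter, with enough replicates individually passing, limit read from the data; inconclusive means no rule stated though some were filed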;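 further: 0% = median of neutral control wells and 100% = median of positive control wells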
3T3 cytotox 2: NIH/3T3 (mouse) viability loss | shares compounds with T cruzi growth-1 | NIH/3T3 viability, CellTiter-Glo ATP luminescence, 90 h | inhibition, % at 24.9 µM | 5,600 tested, 56% active | AID 651744;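 active means mean loss of cell viability signal at or above a set limit, and enough replicates individually reaching it; inconclusive means meets only the mean limit or only the replicate share; inactive means meets neither condition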;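 further: 0% = median of neutral control wells and 100% = median of positive control wells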
* = called active by the depositor; ? = inconclusive; nt = not tested or not shown.

SMILES	T cruzi growth-1	KDM4C inh	IDH1 mut inh	Pf Dd2 growth	T cruzi growth-2	T cruzi growth-3	3T3 cytotox	3T3 cytotox 2
COC(=O)c1cccc(NC(=O)CN(c2ccc(F)cc2)S(C)(=O)=O)c1C	nt	nt	0.1	nt	nt	nt	nt	nt
C[C@H](CO)N1C[C@H](C)[C@@H](CN(C)Cc2ccccc2)Oc2ccc(NC(=O)NC3CCCCC3)cc2C1=O	-8.7	4.2	nt	5.8	nt	nt	nt	nt
Cn1nnnc1SCC(=O)Nc1ncccn1	nt	nt	0.0	nt	nt	nt	nt	nt
C[C@@H]1CN([C@@H](C)CO)S(=O)(=O)c2ccc(C3=CCCC3)cc2O[C@@H]1CN(C)Cc1cccnc1	99.6*	-1.2	nt	-15.1	?	32.9	?	46.1*
CO[C@@H]1CN(C)C(=O)c2cc(NC(C)=O)ccc2OC[C@@H](C)N(Cc2cccc(F)c2)C[C@H]1C	33.2	5.0	0.1	-38.6	nt	nt	nt	nt
CN(C)C(=O)c1ccc(-c2ccc([C@@H]3[C@@H](CO)N4CCCCN(C(=O)C5CCC5)C[C@@H]34)cc2)cc1	-0.8	nt	nt	-56.0	nt	nt	nt	nt
C[C@H](CO)N1C[C@H](C)[C@H](CN(C)C(=O)C2CCCCC2)Oc2ncc(-c3cccnc3)cc2C1=O	-21.1	0.2	0.9	25.1	nt	nt	nt	nt
CCCN1[C@@H]2Cn3c(ccc(-c4ccccc4)c3=O)[C@H]1[C@@H](C(=O)N1CCCCC1)[C@@H]2CO	25.5	0.5	nt	nt	nt	nt	nt	nt
C[C@@H]1CN([C@H](C)CO)C(=O)c2cccc(NC(=O)Nc3ccc(C(F)(F)F)cc3)c2O[C@H]1CN(C)Cc1ccc(Oc2ccccc2)cc1	121.0*	-0.6	-0.6	-3.1	?	91.2	-4.0	104.3*
CC(C)NC(=O)N(C)C[C@@H]1Oc2cc(C#Cc3ccc(F)cc3)ccc2S(=O)(=O)N([C@@H](C)CO)C[C@@H]1C	114.1*	1.1	0.3	-45.2	106.9*	66.2	21.0	?
COc1ccc(NC(=O)N(C)C[C@@H]2Oc3cc(-c4ccc(C)cc4)ccc3S(=O)(=O)N([C@@H](C)CO)C[C@H]2C)cc1	97.2*	0.3	4.7	-92.7*	103.5*	55.0	-1.6	23.0
C[C@@H]1CCCCO[C@@H](CN(C)Cc2ccc(C(=O)O)cc2)[C@@H](C)CN([C@@H](C)CO)C(=O)c2cc(NC(=O)C3CCCCC3)ccc2O1	-1.6	1.7	1.3	13.4	nt	nt	nt	nt
COc1ccc(NC(=O)Nc2ccc3c(c2)[C@H]2C[C@@H](CC(=O)N4CCN(C)CC4)O[C@H](CO)[C@H]2O3)cc1	50.4	0.2	-0.9	16.1	nt	nt	nt	nt
CCCN(C)C[C@@H]1Oc2cc(C#Cc3ccc(F)cc3)ccc2S(=O)(=O)N([C@@H](C)CO)C[C@@H]1C	85.4*	2.7	-0.2	-63.9	108.5*	?	?	105.7*
N#C[C@H]1[C@H](c2ccc(C3=CCCC3)cc2)[C@H](CO)N1C(=O)C1CCC1	?	0.9	nt	15.7	96.3*	23.8	-6.4	17.9
COC(=O)C[C@@H]1CC[C@H]2[C@H](COc3ccc(NC(=O)c4cc(C)on4)cc3C(=O)N2C)O1	0.0	1.5	nt	4.0	nt	nt	nt	nt
CN(C)C(=O)c1cccc(-c2ccc3c(c2)[C@H]2[C@H](CCN2C(=O)c2cccc(F)c2)[C@@H](CO)N3C)c1	98.7*	2.8	nt	-12.6	103.4*	41.5	4.7	8.4
COCC#Cc1ccc([C@H]2[C@@H](CO)N3CCCCN(S(=O)(=O)c4ccc(OC)cc4)C[C@@H]23)cc1	?	-0.5	nt	-45.6	99.9*	42.4	33.9	33.6*
C[C@@H]1CCCCO[C@@H](CN(C)C(=O)Cc2ccccc2)[C@H](C)CN([C@@H](C)CO)C(=O)c2cc(NS(=O)(=O)c3ccc(Cl)cc3)ccc2O1	99.7*	0.4	nt	6.2	106.0*	73.8	2.9	46.6
C/C=C/c1ccc2c(c1)O[C@@H](CN(C)Cc1ccncc1)[C@@H](C)CN([C@H](C)CO)S2(=O)=O	102.9*	14.9	0.0	15.0	96.3*	93.5	18.6	57.2*
COc1ccc(NC(=O)Nc2ccc3c(c2)C(=O)N([C@@H](C)CO)C[C@@H](C)[C@H](CN(C)S(=O)(=O)c2ccc(OC)cc2)OCCCC[C@@H](C)O3)cc1	84.5	-0.3	-0.6	-57.0	nt	nt	nt	nt
COc1ccc(CN(C)C[C@@H]2OCCCC[C@@H](C)Oc3ccc(NC(=O)Nc4ccccc4)cc3C(=O)N([C@H](C)CO)C[C@H]2C)cc1	110.5*	-1.8	nt	-63.4	?	91.1	27.8	104.2*
C[C@@H]1CN([C@H](C)CO)C(=O)c2cccc(NC(=O)Nc3ccc(C(F)(F)F)cc3)c2O[C@H]1CN(C)Cc1ccc(C(F)(F)F)cc1	62.5	0.9	-5.5	32.0	nt	nt	nt	nt
C[C@H](CO)N1C[C@H](C)[C@@H](CN(C)C(=O)C2CC2)Oc2cc(C#Cc3ccccc3)ccc2S1(=O)=O	51.5	0.5	1.0	-63.7	nt	nt	nt	nt
Cc1ccc(-c2ccc3c(c2)O[C@H](CN(C)Cc2ccccc2)[C@H](C)CN([C@H](C)CO)S3(=O)=O)cc1	120.5*	0.0	-1.4	-3.8	94.1	110.1*	29.4	106.3*
SMILES	T cruzi growth-1	KDM4C inh	IDH1 mut inh	Pf Dd2 growth	T cruzi growth-2	T cruzi growth-3	3T3 cytotox	3T3 cytotox 2
C[C@@H]1CN([C@@H](C)CO)C(=O)Cc2cc(NC(=O)Nc3ccccc3)ccc2O[C@H]1CN(C)S(C)(=O)=O	nt	-0.6	nt	8.8	nt	nt	nt	nt
C[C@H](CO)N1C[C@H](C)[C@@H](CN(C)C(=O)Nc2cccc3ccccc23)OCCCC[C@H](C)Oc2ccc(NS(=O)(=O)c3ccc(F)cc3)cc2C1=O	104.8*	-1.9	nt	-75.2	105.9*	?	-20.2	13.6
O=S(=O)(c1cccs1)N1CCCCN2[C@H](CO)[C@@H](c3ccc(Br)cc3)[C@@H]2C1	88.0	-1.6	nt	12.3	nt	nt	nt	nt
CN(C)C(=O)c1ccc(-c2ccc([C@H]3[C@H](CO)N4CCCCN(C(=O)C5CC5)C[C@@H]34)cc2)cc1	?	-0.6	nt	-77.2	100.0*	79.9	-25.9	9.9
COc1ccc(OC(=O)N(C)C[C@@H]2OCc3cn(nn3)CCCC(=O)N([C@H](C)CO)C[C@@H]2C)cc1	112.6*	-0.7	-0.2	15.0	42.1	-17.0	5.1	4.2
O=S(=O)(c1cccs1)N1CCCCN2[C@H](CO)[C@H](c3ccc(C4=CCCCC4)cc3)[C@@H]2C1	118.0*	nt	nt	-0.8	101.4*	93.6	23.0	51.3*
C[C@@H]1CN([C@@H](C)CO)C(=O)c2cc(NC(=O)c3ccccc3)ccc2O[C@@H](C)CCCCO[C@@H]1CN(C)S(=O)(=O)c1cn(C)cn1	-17.4	-0.3	0.6	-31.1	nt	nt	nt	nt
C[C@H]1CN([C@@H](C)CO)S(=O)(=O)c2ccc(C#Cc3ccccn3)cc2O[C@@H]1CN(C)Cc1cccc(F)c1	126.5*	-10.5	nt	-5.4	97.9*	82.7	-32.0	69.9*
N#C[C@@H]1[C@@H](c2ccc(-c3cncnc3)cc2)[C@H](CO)N1C(=O)C1CCC1	102.7*	-2.3	nt	6.1	77.0	40.9	2.8	1.9
COc1cccc(-c2ccc3c(c2)[C@H]2[C@H](CCN2C(=O)c2ccc4c(c2)OCO4)[C@H](CO)N3C)c1	35.4	-3.2	nt	-64.4	nt	nt	nt	nt

Bioassay records: PubChem, Broad Institute
